DAT uptake mod: human DAT dopamine uptake with cocaine, either direction. actives 1.3% (n = 110,000). B-score at 10 µM. Q01959. LLC-PK1 hDAT cells, [14C]-dopamine uptake with cocaine IC80; actives deviate in either direction;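 active = Z score or B-score, a plate-position-corrected score, falls beyond the plate's 99.7% confidence bounds, in either direction; inactive = both scores lie inside the 99.7% bounds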
M1 antagonist: blocks the rat M1 muscarinic receptor response to acetylcholine; actives 3.4% (n = 64,000); B-score at 10 µM; P08482; CHO-M1 cells, Fluo-4 calcium, ACh EC80 antagonist mode; hits give low values; AID 628;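 active = calcium fluorescence response, raw or row-and-column corrected B-score, differing from the plate sample mean either way at a set confidence level, mostly lower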
Target sequence (P08482 whole entry, looked up): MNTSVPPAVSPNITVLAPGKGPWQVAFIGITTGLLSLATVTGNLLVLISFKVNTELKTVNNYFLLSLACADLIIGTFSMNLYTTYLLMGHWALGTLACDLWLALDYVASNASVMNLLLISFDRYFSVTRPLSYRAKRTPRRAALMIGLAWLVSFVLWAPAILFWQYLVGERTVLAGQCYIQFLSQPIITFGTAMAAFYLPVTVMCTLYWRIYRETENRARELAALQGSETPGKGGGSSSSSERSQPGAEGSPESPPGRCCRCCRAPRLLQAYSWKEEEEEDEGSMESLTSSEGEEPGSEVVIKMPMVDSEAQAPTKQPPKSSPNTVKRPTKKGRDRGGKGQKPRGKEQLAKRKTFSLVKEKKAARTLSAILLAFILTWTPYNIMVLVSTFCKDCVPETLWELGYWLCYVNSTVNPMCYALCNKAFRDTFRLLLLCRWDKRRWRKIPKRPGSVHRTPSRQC
D1 allo mod: allosterically modulates the human D1 dopamine receptor; P21728; AID 641; HEK293 D1, CRE-luciferase, dopamine EC30 potentiation; actives deviate in either direction; actives 5.9% (n = 58,000); B-score at 10 µM;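 active = luminescence count or its row- and column-corrected plate score outside the 99.7% band of the plate's sample wells, on either side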
M1 ag: agonists of M1 muscarinic receptor; CHO-M1 cells, Fluo-4 calcium fluorescence, agonist mode; hits give high values; B-score at 10 µM; actives 3% (n = 64,000);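 active = fluorescence rise, raw or as B-score row- and column-corrected plate score, outside the 99.7% band of its plate's samples, either direction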
HEK293 NFkB inh: lowers PMA/ionomycin-induced NF-kB signal in HEK293 cells; HEK-293 NF-kB luciferase reporter, luminescence; inhibition, % at 3 µM; actives 0.21% (n = 62,000); AID 465;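 active = inhibition above the mean of all tested compounds plus 3 SD, cut at about 40% in these data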
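System: NF-kB luciferase reporter HEK-293 cells | Replication: Single test | Control set: DMSO vs reference inhibitor | Evaluation: % inhibition | Schedule: 1 h pretreatment, 16 h stimulation, 37 °C | Probe or stimulus: PMA with ionomycin | Compound dosing: One dose, 3 µM | Detection: Luciferase luminescence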
BAP1 inh: human BAP1 deubiquitinase inhibition; calls only at 20 µM; actives 0.48% (n = 72,000); recombinant BAP1, Ub-AMC hydrolysis fluorescence kinetic; hits give low values; AID 436;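 active = activity remaining at or below 50% of control, provided the compound also passes the data quality filters; inactive = the rest, including low values that fail the filters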
Of the large screens only hits and unclear results are named; the others gave an inactive call. Most compounds without a hit are left out; they make up all but 7.2% or so of the library.

O=c1[nH]c2cc3c(cc2cc1CN(Cc1ccccc1)Cc1nnnn1Cc1ccco1)OCCO3	none
COc1ccc(COc2cc(-c3cccc(OC)c3)nc3ccc(NC(=O)c4cccnc4)cc23)cc1	DAT uptake mod 2.7 (no result: M1 antagonist, D1 allo mod, M1 ag, HEK293 NFkB inh, BAP1 inh)
C=CCNCc1cccn1-c1sc2c(c1C#N)CCCC2	none (no result: M1 antagonist, M1 ag, HEK293 NFkB inh, BAP1 inh)
O=C1C2C3C=CC(C3)C2C(=O)N1/N=C/c1cc(Br)cc([N+](=O)[O-])c1O (stereo not given)	DAT uptake mod -2.8 (no result: M1 antagonist, D1 allo mod, M1 ag, HEK293 NFkB inh, BAP1 inh)
CCOC(=O)C1CCN(c2nc3ccccc3nc2C(C#N)C(=O)NCCc2ccccc2)CC1 (stereo not given)	M1 ag 33 (not shown: DAT uptake mod, HEK293 NFkB inh, BAP1 inh)
Cc1cccc(NC2=C(Cl)C(=O)N(c3ccc(C)cc3C)C2=O)c1	none (no result: DAT uptake mod, M1 antagonist, D1 allo mod, M1 ag, HEK293 NFkB inh)
COc1cc(CNCCc2c[nH]c3ccccc23)ccc1OCc1ccc(F)cc1	DAT uptake mod 4.4 (no result: M1 antagonist, D1 allo mod, M1 ag, HEK293 NFkB inh, BAP1 inh)
CCOC(=O)C1CCN(C(=O)c2sc3ncnc(N4CCC(C)CC4)c3c2C)CC1	DAT uptake mod 2.5 (no result: M1 antagonist, D1 allo mod, M1 ag, HEK293 NFkB inh, BAP1 inh)
O=C(OC(C(=O)c1ccccc1)c1ccccc1)c1ccc(Br)c([N+](=O)[O-])c1 (stereo not given)	none (no result: DAT uptake mod, M1 antagonist, D1 allo mod, M1 ag, HEK293 NFkB inh)
CCCCCCSc1nc2c(c(=O)[nH]c(=O)n2C)n1C	none
COc1ccc(Cn2nnnc2C(c2cccs2)N2CCN(c3ccccc3)CC2)cc1 (stereo not given)	none
O=C(Nc1ncc(S(=O)(=O)c2ccc([N+](=O)[O-])cc2)s1)c1ccco1	none (no result: DAT uptake mod, M1 antagonist, D1 allo mod, M1 ag, HEK293 NFkB inh)
O=C1c2ccccc2C(=O)N1CCCCCCN1CCN(c2cccc(Cl)c2)CC1	none (no result: DAT uptake mod, M1 antagonist, D1 allo mod, M1 ag, HEK293 NFkB inh)
CCOC(=O)CSc1nc2cc(C)ccc2cc1C#N	none
c1ccc(-c2cccc(-c3ccccn3)n2)nc1	HEK293 NFkB inh 86
Cc1cccc(-n2c(O)c(C=Nc3c(C)n(C)n(-c4ccccc4)c3=O)c3ccccc3c2=O)n1	DAT uptake mod 3.8
ONC(=Nc1ccc(Cl)cc1)c1ccccc1	DAT uptake mod -9.7 (no result: M1 antagonist, D1 allo mod, M1 ag, HEK293 NFkB inh, BAP1 inh)
N#Cc1cc(-c2ccccc2)oc1NC(=O)c1ccco1	DAT uptake mod -8.8
Cc1sc(NC(=O)c2cccc(Cl)c2)nc1-c1ccccc1	none (no result: DAT uptake mod, M1 antagonist, D1 allo mod, M1 ag, HEK293 NFkB inh)
COc1ccc(C2C3=C(CC(C)(C)CC3=O)Nc3ccccc3N2C(=O)c2ccc(Br)cc2)cc1 (stereo not given)	none (no result: DAT uptake mod, M1 antagonist, D1 allo mod, M1 ag, HEK293 NFkB inh)
CCOC(=O)C1CCN(C(=O)c2sc3nc(C)nc(N4CCC(C)CC4)c3c2C)CC1	none (no result: M1 antagonist, D1 allo mod, M1 ag, HEK293 NFkB inh, BAP1 inh)
CCCN1C2CCCC1CC(NC(=O)c1ccccc1)C2 (stereo not given)	none (no result: D1 allo mod)
N#CC(C(=O)NC1CCCCC1)c1nc2ccccc2nc1N1CCCCC1 (stereo not given)	M1 ag 49 (no result: DAT uptake mod)
S=C(Nc1ccccn1)c1ccccn1	DAT uptake mod 2.4, D1 allo mod -2.6
Cc1noc(C)c1CSc1nc2ccccc2c(=O)n1-c1ccccc1	D1 allo mod 5.3
Cc1ccc(C2C=C(c3ccccc3OC(F)F)Nc3ncnn32)cc1 (stereo not given)	none (no result: DAT uptake mod, D1 allo mod)
Clc1ccc(-n2nnnc2Sc2ncnc3sccc23)cc1	D1 allo mod -2.9
C=CCC(NCc1ccco1)c1ccc(OC)c(OC)c1 (stereo not given)	DAT uptake mod -7.5 (no result: M1 antagonist, D1 allo mod, M1 ag, HEK293 NFkB inh, BAP1 inh)
CCOc1ccc(OCCCC(=O)O)cc1	none (no result: M1 antagonist, D1 allo mod, M1 ag, HEK293 NFkB inh, BAP1 inh)
CCOC(=O)c1cc(NC(=O)CSc2nnc(CN3CCOCC3)n2C)ccc1Cl	DAT uptake mod -8.9 (no result: M1 antagonist, D1 allo mod, M1 ag, HEK293 NFkB inh, BAP1 inh)
CC1CCN(c2ncnc3c2cnn3-c2ccccc2)CC1	D1 allo mod -3
O=C(O)Cc1coc(-c2ccc(F)cc2)n1	DAT uptake mod -8.5
CCNC(=O)C1OC(n2cnc3c(NCc4ccccc4)ncnc32)C(O)C1O (stereo not given)	none (no result: DAT uptake mod, M1 antagonist, D1 allo mod, M1 ag, HEK293 NFkB inh)
COc1ccc(N(CC(=O)NCCSc2ccccn2)S(C)(=O)=O)cc1	none (no result: M1 antagonist, D1 allo mod, M1 ag, HEK293 NFkB inh, BAP1 inh)
COc1ccccc1-n1c(=O)[nH]c2c(C(N)=O)nc(-c3cccnc3)nc21	D1 allo mod 18
COc1ccc(NC(=O)CCc2nc(-c3ccc(C)cc3)no2)cc1Cl	none
Cc1cccc(Nc2ncc3c(n2)CC(c2ccco2)CC3=O)c1 (stereo not given)	none
O=C(CCN1C(=O)COc2ccccc21)NCCN1CCc2ccccc2C1	none
CCCn1c(CN2CCN(C)CC2)nc2ccccc21	none (no result: M1 antagonist, D1 allo mod, M1 ag, HEK293 NFkB inh, BAP1 inh)
Cc1ccc(NC(=O)c2c(C)noc2C)cc1	DAT uptake mod 0.36 (no result: M1 antagonist, D1 allo mod, M1 ag, HEK293 NFkB inh, BAP1 inh)
CC1=C(C(=O)OCc2ccc3c(c2)OCO3)C(c2ccc(Cl)cc2)NC(=O)N1 (stereo not given)	HEK293 NFkB inh 67
